Measured values of several laboratories.
Medium: plasma

| Structure (SMILES) | test system | setting | quantity | value |
| --- | --- | --- | --- | --- |
| COc1ccc2c(c1)CN(C(=O)CCN1CCC(Cc3ccccc3)CC1)CC[S@@+]2[O-] | male human | intravenous, 0.05 mg/kg, healthy volunteers | AUC(0-inf) | 250 ng·h/mL |
| OC[C@H]1O[C@@H](c2cc(Cc3ccc(C4CC4)cc3)c(Cl)c3c2CCO3)[C@H](O)[C@@H](O)[C@@H]1O | human | oral, 0.3 mg, single dose, fed | AUC(0-inf) | 31 ng·h/mL |
| N#Cc1cccc(-c2ccc3ncc(-c4cc(F)cc(F)c4)c(N4CCC(N)CC4)c3c2)c1O | male human | oral, 20 mg, single dose | AUC | 2360 ng·h/mL |
| C=CC(=O)NC1CCN(c2ncc3ncnc(Nc4ccc(Oc5ccc6c(c5)ncn6C)c(C)c4)c3n2)CC1 | male human | intravenous, 100 µg, single dose, healthy volunteers | AUC(0-inf) | 0.00269 µM·h |
| COc1ccc(-c2c(Nc3ccccn3)[nH]c3c(C4=CCCCC4)c(-c4ccccc4)nn3c2=O)cc1 | human | oral, 150 mg once daily, multiple doses, steady state, patients | AUC(0-t) | 93600 ng·h/mL |
| CC(C)c1nc(N(C)S(C)(=O)=O)nc(-c2ccc(F)cc2)c1/C=C/[C@@H](O)C[C@@H](O)CC(=O)O | human | oral, 10 mg, single dose, healthy volunteers | AUC(0-inf) | 36.7 ng·h/mL |
| CC(C)n1c(C2CCNCC2)nc2c([N+](=O)[O-])c(Br)c(Br)cc21 | human | oral, 150 mg, patients | AUC(0-t) | 2880 ng·h/mL |
| CC(=O)N(C)[C@H]1CCN(C(=O)c2cnc3c(c2)C[C@](C)(c2ccc(F)cc2)N3)C1 | male human | oral, 15 mg, multiple doses, once daily | AUC(0-inf) | 2.22 µM·h |
| O=C(COc1ccc(Cl)cc1)NC12CC(c3nnc([C@H]4C[C@@H](OC(F)(F)F)C4)o3)(C1)C2 | human | oral, 45 mg, multiple doses, once daily, steady state, healthy volunteers | AUC | 36.5 µM·h |
| COc1ccc(F)cc1C(=O)NCc1ccc(-c2nn([C@@H](C)C(F)(F)F)c(N)c2C(N)=O)cc1 | human | oral, 200 mg, single dose, fasted | AUC(0-inf) | 90200 ng·h/mL |
